# Activity calls are given as the source filed them. The rule behind the calls is not given here.
# Columns and labels:
# Plasma [1] = assay: Anticoagulant activity in human plasma assessed as increase in thrombin time at 5 x 10^-3M relative to control; assay type: functional, cell-free
# Summary of the method: (§1)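 Citrated pooled normal human plasma, 1:1 with compound in water (water control), held 2 min at 37 °C before coagulometer reading. APTT: reagent, 6 min at 37 °C, then 25 mmol/L CaCl2. PT: prewarmed reagent. TT: prewarmed 100 U/mL thrombin. Ratio is clotting time with compound over time with water. Duplicates repeated on three days (n = 6).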
# Plasma [2] = assay: Anticoagulant activity in human plasma assessed as increase in activated partial prothrombin time at 0.5 x 10^-3M relative to control; assay type: functional; summary of the method: as §1
# Plasma [3] = assay: Anticoagulant activity in human plasma assessed as increase in thrombin time at 0.5 x 10^-3M relative to control; assay type: functional, cell-free; summary of the method: as §1
# Plasma [4] = assay: Anticoagulant activity in human plasma assessed as increase in prothrombin time at 0.5 x 10^-3M relative to control; assay type: functional; summary of the method: as §1
# [5] = Anticoagulant activity in human plasma assessed as concentration required to double prothrombin time; assay type: functional
# Summary of the method: (§2)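 Citrated pooled normal human plasma mixed 1:1 with compound in water (final 5 × 10-3 to 0.05 × 10^-3 M) and held 2 min at 37 °C. APTT: reagent added, 6 min at 37 °C, then 25 mmol/L CaCl2. PT: prewarmed PT reagent. TT: prewarmed thrombin (100 U/mL). Clotting read on a coagulometer, duplicate, three days (n = 6). Doubling concentration taken from linear regression of each concentration-response curve.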
# [6] = (§3) Anticoagulant activity in human plasma assessed as concentration required to double thrombin time; assay type: functional; summary of the method: as §2
# [7] = Stability of the compound in human plasma assessed as compound remaining after 3 hrs; assay type: ADME, cell-free; details: read-out: Activity
# Summary of the method: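 Compound at 25 µM final in human plasma diluted 1:1 with PBS pH 7.4, shaken at 37 °C for 180 min. Time-zero and 180-min samples quenched with TBA buffer and cold acetonitrile, then centrifuged. Supernatant dried, redissolved and analysed by HPLC. Three independent samples per time point.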
# Blood [8] = assay: Anticoagulant activity in human whole blood assessed as alpha angle at 6.25 x 10^-4M by thromboelastography in presence of extrinsic activators; assay type: functional
# Summary of the method: (§4)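 Citrated whole blood from healthy donors (1:9 citrate), run within 5 h on a ROTEM analyzer. Compound in saline diluted 1:16 into blood to the final concentration stated; saline control. Intrinsic (InTEM) or extrinsic (ExTEM) activator added. Clot monitored at 37 °C in an oscillating cup-and-pin system for up to 60 min, giving R, K, angle and MA.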
# [9] = target: T1, Coagulation factor X/antithrombin III (Homo sapiens) (UniProt P01008+P00742); assay: Inhibition of human antithrombin 3/factor 10a assessed as 125 x 10^-6M CBS31.39 substrate hydrolysis at 1 x 10^-3M; assay type: protein-complex assay
# [10] = target: T1, Coagulation factor X/antithrombin III (Homo sapiens); assay: Inhibition of human antithrombin 3/factor 10a assessed as 25 x 10^-6M CBS31.39 substrate hydrolysis at 1 x 10^-3M; assay type: protein-complex assay
# [11] = target: Coagulation factor X (Homo sapiens) (UniProt P00742); assay: Inhibition of human factor 10a assessed as 125 x 10^-6M chromogenic TH substrate hydrolysis at 0.5 x 10^-3M
# Chain of Coagulation factor X (Homo sapiens) (P00742 41-179 limits assumed): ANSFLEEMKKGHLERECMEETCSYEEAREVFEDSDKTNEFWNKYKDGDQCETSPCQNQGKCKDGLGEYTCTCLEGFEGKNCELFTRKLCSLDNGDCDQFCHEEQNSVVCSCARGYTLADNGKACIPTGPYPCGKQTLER
# Chain of Coagulation factor X (Homo sapiens) (P00742 235-488 limits assumed): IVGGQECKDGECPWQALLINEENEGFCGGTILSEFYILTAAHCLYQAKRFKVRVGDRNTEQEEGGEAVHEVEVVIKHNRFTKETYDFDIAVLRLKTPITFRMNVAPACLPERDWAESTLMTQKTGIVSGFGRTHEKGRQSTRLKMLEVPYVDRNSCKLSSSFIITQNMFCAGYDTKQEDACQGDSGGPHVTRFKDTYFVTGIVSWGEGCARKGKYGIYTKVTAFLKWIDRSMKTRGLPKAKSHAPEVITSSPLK
# Summary of the method: (§5)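 Direct FXa test, with buffer in place of ATIII: compound in water in 50 mM Tris/HCl pH 8.3, 227 mM NaCl, 0.1% BSA, 10 min at 37 °C. Human FXa (0.5 U/mL final) added for 10 min, then CBS 31.39 (25 or 125 × 10^-6 M). Read at 405 nm every 12 s for 20 min. Percent inhibition from initial slope against water control, Michaelis-Menten fit.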
# Blood [12] = assay: Anticoagulant activity in human whole blood assessed as alpha angle at 6.25 x 10^-4M by thromboelastography in presence of intrinsic activators; assay type: functional; summary of the method: as §4
# [13] = target: Coagulation factor X (Homo sapiens) (UniProt P00742); assay: Inhibition of human factor 10a assessed as 125 x 10^-6M chromogenic TH substrate hydrolysis at 2 x 10^-3M; summary of the method: as §5
# Blood [14] = assay: Anticoagulant activity in human whole blood assessed as clotting time at 6.25 x 10^-4M by thromboelastography in presence of intrinsic activators; assay type: functional; summary of the method: as §4
# Mus musculus [15] = assay: Anticoagulant activity in mouse assessed as increase in activated partial prothrombin time at 150 umol/kg, ip relative to control; assay type: functional
# Summary of the method: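 Adult male CD1 mice (30-35 g) given compound in saline ip at 150 µmol/kg, fasted on the day. Citrated portal vein blood taken at 30, 60 and 120 min. APTT measured in platelet-poor plasma. Expressed as ratio to saline-treated mice, mean ± SEM of three experiments.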
# Blood [16] = assay: Anticoagulant activity in human whole blood assessed as maximum amplitude at 6.25 x 10^-4M by thromboelastography in presence of extrinsic activators; assay type: functional; summary of the method: as §4
# [17] = target: Coagulation factor X (Homo sapiens) (UniProt P00742); assay: Inhibition of human factor 10a assessed as 25 x 10^-6M chromogenic TH substrate hydrolysis at 0.5 x 10^-3M; summary of the method: as §5
# [18] = Anticoagulant activity in human plasma assessed as concentration required to double activated partial prothrombin time; assay type: functional; summary of the method: as §2
# [19] = target: T1, Coagulation factor X/antithrombin III (Homo sapiens); assay: Inhibition of human antithrombin 3/factor 10a assessed as 125 x 10^-6M CBS31.39 substrate hydrolysis at 0.5 x 10^-3M; assay type: protein-complex assay
# [20] = target: Coagulation factor X (Homo sapiens) (UniProt P00742); assay: Inhibition of human factor 10a assessed as 25 x 10^-6M chromogenic TH substrate hydrolysis at 1 x 10^-3M; summary of the method: as §5
# [21] = target: T1, Coagulation factor X/antithrombin III (Homo sapiens); assay: Inhibition of human antithrombin 3/factor 10a assessed as 125 x 10^-6M CBS31.39 substrate hydrolysis at 2 x 10^-3M; assay type: protein-complex assay
# [22] = target: Prothrombin (Homo sapiens) (UniProt P00734); assay: Inhibition of human thrombin
# Summary of the method: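 Direct thrombin assay without ATIII: compound in water in 50 mM Tris/HCl pH 8.3, 227 mM NaCl, 0.1% BSA, 10 min at 37 °C. Human thrombin (0.06 U/mL final) added for 10 min, then Chromozym TH (178 × 10^-6 M). Read at 405 nm every 12 s for 20 min. Percent inhibition from initial slope against water control. Duplicates on ≥3 days.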
# [23] = target: T1, Coagulation factor X/antithrombin III (Homo sapiens); assay: Inhibition of human antithrombin 3/factor 10a assessed as 25 x 10^-6M CBS31.39 substrate hydrolysis at 0.5 x 10^-3M; assay type: protein-complex assay
# Blood [24] = assay: Anticoagulant activity in human whole blood assessed as maximum amplitude at 6.25 x 10^-4M by thromboelastography in presence of intrinsic activators; assay type: functional; summary of the method: as §4
# Blood [25] = assay: Anticoagulant activity in human whole blood assessed as clotting formation time at 6.25 x 10^-4M by thromboelastography in presence of intrinsic activators; assay type: functional; summary of the method: as §4
# Blood [26] = assay: Anticoagulant activity in human whole blood assessed as clotting formation time at 6.25 x 10^-4M by thromboelastography in presence of extrinsic activators; assay type: functional; summary of the method: as §4
# Mus musculus [27] = assay: Hepatotoxicity in mouse liver assessed as change in plasma GOT/GPT level at 150 umol/kg, ip; assay type: toxicity, organism-based; details: in vivo
# Summary of the method: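 Male CD1 mice (30-35 g), compound in saline ip at 150 µmol/kg. Portal vein citrated blood taken at 30, 60 and 120 min. GOT and GPT (U/L) measured in platelet-poor plasma on an automated chemistry analyzer. Four independent experiments, mean ± SEM.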
# [28] = Antiplatelet activity against collagen EPI-induced human platelet aggregation assessed as closure time at 6.25 x 10^-4M; assay type: functional
# Summary of the method: (§6)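 Compound solution added to citrated human whole blood (125 µL into 1875 µL) to the final concentration stated, then run on a PFA-100 in collagen/ADP and collagen/epinephrine cartridges. Closure time is the time until platelets occlude the membrane aperture, in seconds. Mean ± SEM of three independent experiments.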
# [29] = Antiplatelet activity against collagen ADP-induced human platelet aggregation assessed as closure time at 6.25 x 10^-4M; assay type: functional; summary of the method: as §6
# [30] = target: T1, Coagulation factor X/antithrombin III (Homo sapiens); assay: Inhibition of human antithrombin 3/factor 10a assessed as 25 x 10^-6M CBS31.39 substrate hydrolysis at 2 x 10^-3M; assay type: protein-complex assay
# Blood [31] = assay: Anticoagulant activity in human whole blood assessed as clotting time at 6.25 x 10^-4M by thromboelastography in presence of extrinsic activators; assay type: functional; summary of the method: as §4
# [32] = target: Coagulation factor X (Homo sapiens) (UniProt P00742); assay: Inhibition of human factor 10a assessed as 125 x 10^-6M chromogenic TH substrate hydrolysis at 1 x 10^-3M; summary of the method: as §5
# Homo sapiens = species: Homo sapiens; assay: as §3; assay type: functional; summary of the method: as §2
# [33] = target: Coagulation factor X (Homo sapiens) (UniProt P00742); assay: Inhibition of human factor 10a assessed as 25 x 10^-6M chromogenic TH substrate hydrolysis at 2 x 10^-3M; summary of the method: as §5
# Plasma [34] = assay: Anticoagulant activity in human plasma assessed as increase in activated partial prothrombin time at 5 x 10^-3M relative to control; assay type: functional; summary of the method: as §1
# Plasma [35] = assay: Anticoagulant activity in human plasma assessed as increase in prothrombin time at 5 x 10^-3M relative to control; assay type: functional; summary of the method: as §1
Compound,2PT [5],Activity (Blood [8]),inhibition [9],inhibition [10],inhibition [11],Activity (Blood [12]),inhibition [13],Time (Blood [14]),Activity (Blood [16]),inhibition [17],2aPTT [18],inhibition [19],inhibition [20],inhibition [21],inhibition [22],inhibition [23],Activity (Blood [24]),Time (Blood [25]),Time (Blood [26]),Time [28],further results
COc1ccc(-c2cc(=O)c3c(O)cc(OS(=O)(=O)O)cc3o2)cc1OS(=O)(=O)O,–,–,–,–,–,–,–,–,–,–,–,–,–,–,–,–,–,–,–,–,Activity (Plasma [1]): inactive; fold change (FC) (Plasma [2]): 1.65; Activity (Plasma [3]): inactive; fold change (FC) (Plasma [4]): 1.1
COc1ccc(-c2cc(=O)c3c(O)cc(O[C@@H]4O[C@H](CO[C@@H]5O[C@@H](C)[C@H](OS(=O)(=O)O)[C@@H](OS(=O)(=O)O)[C@H]5OS(=O)(=O)O)[C@@H](OS(=O)(=O)O)[C@H](OS(=O)(=O)O)[C@H]4OS(=O)(=O)O)cc3o2)cc1O,2230 µM,68 degree,38.7%,22.6%,inactive,57 degree,23.4%,267 s,54 mm,inactive,435 µM,28.9%,inactive,50.7%,inactive,inactive,45 mm,229 s,150 s,171 s,Activity [6]: > 5000 µM; remaining at 3 h [7]: 95%; fold change (FC) (Mus musculus [15]): 1.5; Activity (Mus musculus [27]): Non-toxic; Time [29]: 162 s; inhibition [30]: 43.7%; Time (Blood [31]): 49 s; inhibition [32]: inactive
COc1ccc([C@@H]2CC(=O)c3c(O)cc(O[C@@H]4O[C@H](CO[C@@H]5O[C@@H](C)[C@H](OS(=O)(=O)O)[C@@H](OS(=O)(=O)O)[C@H]5OS(=O)(=O)O)[C@@H](OS(=O)(=O)O)[C@H](OS(=O)(=O)O)[C@H]4OS(=O)(=O)O)cc3O2)cc1O,3620 µM,70 degree,46.2%,40.2%,inactive,57 degree,inactive,300 s,59 mm,inactive,413 µM,39.7%,inactive,58.1%,inactive,30.5%,40 mm,214 s,116 s,167 s,Activity (Homo sapiens): inactive; inhibition [33]: inactive; Time [29]: 139 s; inhibition [30]: 49.6%; Time (Blood [31]): 59 s; inhibition [32]: inactive
C[C@H]1O[C@@H](OC[C@@H]2O[C@H](Oc3c(-c4ccc(OCCOS(=O)(=O)O)c(OCCOS(=O)(=O)O)c4)oc4cc(OCCOS(=O)(=O)O)cc(O)c4c3=O)[C@@H](OS(=O)(=O)O)[C@H](OS(=O)(=O)O)[C@H]2OS(=O)(=O)O)[C@@H](OS(=O)(=O)O)[C@@H](OS(=O)(=O)O)[C@@H]1OS(=O)(=O)O,835 µM,69 degree,24.8%,47.6%,inactive,67 degree,53.3%,560 s,61 mm,25.7%,145 µM,20.3%,41.9%,33.6%,inactive,28.1%,64 mm,122 s,111 s,>300 s,Activity [6]: 867 µM; Time [29]: 204 s; inhibition [30]: 56%; Time (Blood [31]): 105 s; inhibition [32]: 38.8%
"COc1ccc([C@@H]2CC(=O)c3c(O)cc(OS(=O)(=O)O)cc3O2)cc1OS(=O)(=O)O [HESPERETIN 3',7-O-DISULFATE]",–,–,–,–,–,–,–,–,–,–,–,–,–,–,–,–,–,–,–,–,fold change (FC) (Plasma [34]): 1.1; Activity (Plasma [1]): inactive; fold change (FC) (Plasma [35]): 1.2; Activity (Plasma [3]): inactive
